# Data: ChEMBL document CHEMBL1123757, “Selective thromboxane synthetase inhibitors and antihypertensive agents. New derivatives of 4-hydrazino-5H-pyridazino[4,5-b]indole, 4-hydrazinopyridazino[4,5-a]indole, and related compounds” (J Med Chem, 1987)
# Tests used:
# Rattus norvegicus [1] = assay: Antihypertensive activity in spontaneously hypertensive rats (SHR) measured by percentage fall in arterial pressure (AP) at 25 mg/kg administered perorally at 1 h; type: functional, Artery; conditions: route oral
# How it was run: (§1)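 Oral dosing at 2.5 mL/kg to unanesthetized male and female Okamoto-strain SHR (8 weeks old, 300–350 g, systolic pressure ≥190 mmHg, heart rate 400–650 beats/min), five per dose. Vehicle was normal saline or saline with 0.2% (carboxymethyl)cellulose and 1.0% Tween 80. AP measured on the tail by mechanical transduction at set times; expressed as percentage fall from control.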
# Rattus norvegicus [2] = assay: Antihypertensive activity in spontaneously hypertensive rats (SHR) measured by percentage fall in cardiac rhythm (CR) at 25 mg/kg administered intraperitoneally at 24 h; type: functional, Heart; conditions: route intraperitoneal
# How it was run: (§2)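 Unanesthetized Okamoto-strain SHR, male and female, 8 weeks old, 300–350 g, systolic pressure ≥190 mmHg, heart rate 400–650 beats/min; five animals per dose. Given ip at 2.5 mL/kg, dissolved or suspended in normal saline or saline with 0.2% (carboxymethyl)cellulose and 1.0% Tween 80. Tail AP and CR recorded by mechanical transduction at set times; reported as percentage fall from control.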
# Rattus norvegicus [3] = assay: Antihypertensive activity in spontaneously hypertensive rats (SHR) measured by percentage fall in cardiac rhythm (CR) at 1 mg/kg administered intraperitoneally at 5 h; type: functional, Heart; conditions: route intraperitoneal; how it was run: as §2
# Homo sapiens [4] = species on record: Homo sapiens; assay: In vitro inhibition of platelet aggregation induced by ADP-II (PRP incubated for 5 minutes at 37 degree C) at 10e-5 M; type: functional
# How it was run: (§3)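 Human venous blood anticoagulated with 3.8% sodium citrate (1:9). PRP from centrifugation at 800 rpm for 10 min at room temperature. Count adjusted with PPP to […]. Compound in saline with 10% ethylene glycol is added to PRP and incubated at 37 °C before the agonist. Agonists: ADP 2×10^-5 M, AA 0.6 mM, PGH2 2.8 μM, adrenaline 0.6 μM. Born absorbance aggregometry; n = 5.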
# Rattus norvegicus [5] = assay: Antihypertensive activity in spontaneously hypertensive rats (SHR) measured by percentage fall in cardiac rhythm (CR) at 5 mg/kg administered perorally at 1 h; type: functional, Heart; conditions: route oral
# How it was run: (§4)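 Conscious SHR (Okamoto strain), 8 weeks old, male and female, 300–350 g, systolic BP ≥190 mmHg, CR 400–650 beats/min. Given ip or po at 2.5 mL/kg in normal saline or saline with 0.2% (carboxymethyl)cellulose and 1.0% Tween 80. Tail AP and CR recorded by mechanical transduction at 1, 3, 5 and 24 h, five animals per dose. Effect expressed as % fall versus control.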
# Homo sapiens [6] = species on record: Homo sapiens; assay: In vitro inhibition of platelet aggregation induced by ADP-II (PRP incubated for 60 minutes at 37 degree C) at 10e-5 M; type: functional; conditions: 1 h; how it was run: as §3
# Rattus norvegicus [7] = assay: Antihypertensive activity in spontaneously hypertensive rats (SHR) measured by percentage fall in arterial pressure (AP) at 25 mg/kg administered intraperitoneally at 5 h; type: functional, Artery; conditions: route intraperitoneal; how it was run: as §2
# Rattus norvegicus [8] = assay: Antihypertensive activity in spontaneously hypertensive rats (SHR) measured by percentage fall in cardiac rhythm (CR) at 25 mg/kg administered intraperitoneally at 5 h; type: functional, Heart; conditions: route intraperitoneal; how it was run: as §4
# Rattus norvegicus [9] = assay: Antihypertensive activity in spontaneously hypertensive rats (SHR) measured by percentage fall in cardiac rhythm (CR) at 1 mg/kg administered intraperitoneally at 24 h; type: functional, Heart; conditions: route intraperitoneal; how it was run: as §2
# Rattus norvegicus [10] = assay: Antihypertensive activity in spontaneously hypertensive rats (SHR) measured by percentage fall in arterial pressure (AP) at 25 mg/kg administered intraperitoneally at 3 h; type: functional, Artery; conditions: route intraperitoneal; how it was run: as §2
# Rattus norvegicus [11] = assay: Antihypertensive activity in spontaneously hypertensive rats (SHR) measured by percentage fall in arterial pressure (AP) at 5 mg/kg administered intraperitoneally at 1 h; type: functional, Artery; conditions: route intraperitoneal; how it was run: as §2
# Rattus norvegicus [12] = assay: Antihypertensive activity in spontaneously hypertensive rats (SHR) measured by percentage fall in cardiac rhythm (CR) at 5 mg/kg administered intraperitoneally at 5 h; type: functional, Heart; conditions: route intraperitoneal; how it was run: as §4
# Rattus norvegicus [13] = assay: Antihypertensive activity in spontaneously hypertensive rats (SHR) measured by percentage fall in arterial pressure (AP) at 5 mg/kg administered intraperitoneally at 24 h; type: functional, Artery; conditions: route intraperitoneal; how it was run: as §2
# Rattus norvegicus [14] = assay: Antihypertensive activity in spontaneously hypertensive rats (SHR) measured by percentage fall in arterial pressure (AP) at 5 mg/kg administered perorally at 1 h; type: functional, Artery; conditions: route oral; how it was run: as §1
# Rattus norvegicus [15] = assay: Antihypertensive activity in spontaneously hypertensive rats (SHR) measured by percentage fall in cardiac rhythm (CR) at 25 mg/kg administered intraperitoneally at 3 h; type: functional, Heart; conditions: route intraperitoneal; how it was run: as §2
# Rattus norvegicus [16] = assay: Percent fall in systolic blood pressure, directly measured on carotid (iv on the jugular vein) of spontaneously hypertensive rats at 1 mg/kg after 45 minutes; type: functional, Artery
# How it was run: (§5)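 Anesthetized (sodium pentobarbital, 70 mg/kg) male and female Okamoto SHR, 8 weeks old, 300–350 g. Given iv into the jugular vein in normal saline. Arterial pressure and cardiac rhythm are recorded directly from the carotid by polygraph at set times after dosing. Each is expressed as percent change from the pre-dose control value.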
# Rattus norvegicus [17] = assay: Percent fall in systolic blood pressure, directly measured on carotid (iv on the jugular vein) of spontaneously hypertensive rats at 1 mg/kg after 10 minutes; type: functional, Artery; how it was run: as §5
# Rattus norvegicus [18] = assay: Percent fall in systolic blood pressure, directly measured on carotid (iv on the jugular vein) of spontaneously hypertensive rats at 1 mg/kg after 5 minutes; type: functional, Artery; how it was run: as §5
# Rattus norvegicus [19] = assay: Antihypertensive activity in spontaneously hypertensive rats (SHR) measured by percentage fall in cardiac rhythm (CR) at 1 mg/kg administered intraperitoneally at 1 h; type: functional, Heart; conditions: route intraperitoneal; how it was run: as §2
# Rattus norvegicus [20] = assay: Percent fall in systolic blood pressure, directly measured on carotid (iv on the jugular vein) of spontaneously hypertensive rats at 1 mg/kg after 30 minutes; type: functional, Artery; how it was run: as §5
# Rattus norvegicus [21] = assay: Antihypertensive activity in spontaneously hypertensive rats (SHR) measured by percentage fall in arterial pressure (AP) at 5 mg/kg administered intraperitoneally at 3 h; type: functional, Artery; conditions: route intraperitoneal; how it was run: as §2
# Rattus norvegicus [22] = assay: Antihypertensive activity in spontaneously hypertensive rats (SHR) measured by percentage fall in cardiac rhythm (CR) at 1 mg/kg administered intraperitoneally at 3 h; type: functional, Heart; conditions: route intraperitoneal; how it was run: as §2
# Rattus norvegicus [23] = assay: Antihypertensive activity in spontaneously hypertensive rats (SHR) measured by percentage fall in arterial pressure (AP) at 1 mg/kg administered intraperitoneally at 1 h; type: functional, Artery; conditions: route intraperitoneal; how it was run: as §2
# Rattus norvegicus [24] = assay: Antihypertensive activity in spontaneously hypertensive rats (SHR) measured by percentage fall in cardiac rhythm (CR) at 25 mg/kg administered perorally at 1 h; type: functional, Heart; conditions: route oral; how it was run: as §4
# Rattus norvegicus [25] = assay: Percent fall in systolic blood pressure, directly measured on carotid (iv on the jugular vein) of spontaneously hypertensive rats at 1 mg/kg after 90 minutes; type: functional, Artery; how it was run: as §5
# Rattus norvegicus [26] = assay: Antihypertensive activity in spontaneously hypertensive rats (SHR) measured by percentage fall in arterial pressure (AP) at 25 mg/kg administered intraperitoneally at 24 h; type: functional, Artery; conditions: route intraperitoneal; how it was run: as §2
# Rattus norvegicus [27] = assay: Percent fall in systolic blood pressure, directly measured on carotid (iv on the jugular vein) of spontaneously hypertensive rats at 1 mg/kg after 75 minutes; type: functional, Artery; how it was run: as §5
# Rattus norvegicus [28] = assay: Antihypertensive activity in spontaneously hypertensive rats (SHR) measured by percentage fall in arterial pressure (AP) at 5 mg/kg administered perorally at 3 h; type: functional, Artery; conditions: route oral; how it was run: as §1
# Rattus norvegicus [29] = assay: Antihypertensive activity in spontaneously hypertensive rats (SHR) measured by percentage fall in arterial pressure (AP) at 5 mg/kg administered intraperitoneally at 5 h; type: functional, Artery; conditions: route intraperitoneal; how it was run: as §2
# Rattus norvegicus [30] = assay: Antihypertensive activity in spontaneously hypertensive rats (SHR) measured by percentage fall in arterial pressure (AP) at 25 mg/kg administered perorally at 3 h; type: functional, Artery; conditions: route oral; how it was run: as §1
# Rattus norvegicus [31] = assay: Antihypertensive activity in spontaneously hypertensive rats (SHR) measured by percentage fall in arterial pressure (AP) at 1 mg/kg administered intraperitoneally at 3 h; type: functional, Artery; conditions: route intraperitoneal; how it was run: as §2
# Rattus norvegicus [32] = assay: Antihypertensive activity in spontaneously hypertensive rats (SHR) measured by percentage fall in arterial pressure (AP) at 25 mg/kg administered intraperitoneally at 1 h; type: functional, Artery; conditions: route intraperitoneal; how it was run: as §2
# Rattus norvegicus [33] = assay: Percent fall in systolic blood pressure, directly measured on carotid (iv on the jugular vein) of spontaneously hypertensive rats at 1 mg/kg after 60 minutes; type: functional, Artery; how it was run: as §5
# Rattus norvegicus [34] = assay: Percent fall in systolic blood pressure, directly measured on carotid (iv on the jugular vein) of spontaneously hypertensive rats at 1 mg/kg after 15 minutes; type: functional, Artery; how it was run: as §5
smiles,measurement,setting,value
CCOc1ccc2[nH]c3c(NN)nncc3c2c1.Cl,Decrease in AP,Rattus norvegicus [1],16%
same,Decrease in CR,Rattus norvegicus [2],-11%
same,Decrease in CR,Rattus norvegicus [3],-10%
same,inhibition at 10 µM,Homo sapiens [4],100%
same,Decrease in CR,Rattus norvegicus [5],-11%
same,inhibition at 10 µM,Homo sapiens [6],100%
same,Decrease in AP,Rattus norvegicus [7],51%
same,Decrease in CR,Rattus norvegicus [8],-20%
same,Decrease in CR,Rattus norvegicus [9],10%
same,Decrease in AP,Rattus norvegicus [10],57%
same,Decrease in AP,Rattus norvegicus [11],59%
same,Decrease in CR,Rattus norvegicus [12],-7%
same,Decrease in AP,Rattus norvegicus [13],12%
same,Decrease in AP,Rattus norvegicus [14],15%
same,Decrease in CR,Rattus norvegicus [15],-17%
same,Decrease in blood pressure,Rattus norvegicus [16],36%
same,Decrease in blood pressure,Rattus norvegicus [17],18%
same,Decrease in blood pressure,Rattus norvegicus [18],16%
same,Decrease in CR,Rattus norvegicus [19],6%
same,Decrease in blood pressure,Rattus norvegicus [20],32%
same,Decrease in AP,Rattus norvegicus [21],37%
same,Decrease in CR,Rattus norvegicus [22],-5%
same,Decrease in AP,Rattus norvegicus [23],29%
same,Decrease in CR,Rattus norvegicus [24],11%
same,Decrease in blood pressure,Rattus norvegicus [25],25%
same,Decrease in AP,Rattus norvegicus [26],34%
same,Decrease in blood pressure,Rattus norvegicus [27],32%
same,Decrease in AP,Rattus norvegicus [28],10%
same,Decrease in AP,Rattus norvegicus [29],32%
same,Decrease in AP,Rattus norvegicus [30],5%
same,Decrease in AP,Rattus norvegicus [31],10%
same,Decrease in AP,Rattus norvegicus [32],57%
same,Decrease in blood pressure,Rattus norvegicus [33],41%
same,Decrease in blood pressure,Rattus norvegicus [34],20%
